Measured values from ChEMBL document CHEMBL1140198, “Studies on novel 4beta-[(4-substituted)-1,2,3-triazol-1-yl] podophyllotoxins as potential anticancer agents” (Eur J Med Chem, 2008).

Legend:
Format in all cases: functional, cell-based
[1] = test system: HCT-15; test: Cytotoxicity against human HCT-15 cells by sulforhodamine B assay
In short: (§1)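 Log-phase cells seeded at 10⁴ cells/well and allowed to attach for 24 h at 37 °C, 5% CO₂. Then exposed to test samples over a 1:10 serial dilution series for 48 h under the same conditions, four replicate wells per condition. Fixed with 50% chilled TCA for 1 h at 4 °C, stained with sulforhodamine B, and the bound dye dissolved in Tris buffer.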

[2] = Cytotoxicity against human 502713 cells by sulforhodamine B assay; in short: as §1
[3] = test system: HEp-2; test: Cytotoxicity against human HEP2 cells by sulforhodamine B assay; in short: as §1
[4] = test system: A549; test: Cytotoxicity against human A549 cells by sulforhodamine B assay; in short: as §1
[5] = test system: DU-145; test: Cytotoxicity against human DU145 cells by sulforhodamine B assay; in short: as §1
[6] = test system: PC-3; test: Cytotoxicity against human PC-3 cells by sulforhodamine B assay; in short: as §1
[7] = test system: SF-295; test: Cytotoxicity against human SF295 cells by sulforhodamine B assay; in short: as §1

Structure (SMILES)	IC50 [1] [nM]	IC50 [2] [nM]	IC50 [3] [nM]	IC50 [4] [nM]	IC50 [5] [nM]	IC50 [6] [nM]	IC50 [7] [nM]
COc1cc([C@@H]2c3cc4c(cc3[C@@H](n3cc(CNc5cccc(Cl)c5)nn3)[C@H]3COC(=O)[C@H]23)OCO4)cc(OC)c1OC	340	710	1370	4990	930	1180	840
COc1cc([C@@H]2c3cc4c(cc3[C@@H](n3cc(CNc5ccccc5C)nn3)[C@H]3COC(=O)[C@H]23)OCO4)cc(OC)c1O	140	620	1500	5170	1190	1530	960
COc1cc([C@@H]2c3cc4c(cc3[C@@H](n3cc(CNc5ccccc5)nn3)[C@H]3COC(=O)[C@H]23)OCO4)cc(OC)c1O	400	680	2960	7460	1090	1030	700
COc1cc([C@@H]2c3cc4c(cc3[C@@H](n3cc(CNc5cccc([N+](=O)[O-])c5)nn3)[C@H]3COC(=O)[C@H]23)OCO4)cc(OC)c1OC	40	560	3650	5780	650	740	680
COc1cc([C@@H]2c3cc4c(cc3[C@@H](n3cc(CNc5ccccc5)nn3)[C@H]3COC(=O)[C@H]23)OCO4)cc(OC)c1OC	140	610	4640	6100	1120	880	780
COc1cc([C@@H]2c3cc4c(cc3[C@@H](n3cc(CNc5ccccc5C)nn3)[C@H]3COC(=O)[C@H]23)OCO4)cc(OC)c1OC	360	780	9140	7880	1060	1090	1940
COc1cc([C@@H]2c3cc4c(cc3[C@@H](n3cc(CNc5cccc([N+](=O)[O-])c5)nn3)[C@H]3COC(=O)[C@H]23)OCO4)cc(OC)c1O	1550	1190	4100	7430	4370	6630	4200
COc1cc([C@@H]2c3cc4c(cc3[C@@H](n3cc(CNc5cccc(Cl)c5)nn3)[C@H]3COC(=O)[C@H]23)OCO4)cc(OC)c1O	4220	980	1220	8630	4160	1370	3110
COc1cc([C@@H]2c3cc4c(cc3[C@@H](n3cc(CNc5ccccc5Cl)nn3)[C@H]3COC(=O)[C@H]23)OCO4)cc(OC)c1OC	1430	1880	1260	9240	3570	3450	1000
COc1cc([C@@H]2c3cc4c(cc3[C@@H](O[C@@H]3O[C@@H]5CO[C@@H](C)O[C@H]5[C@H](O)[C@H]3O)[C@H]3COC(=O)[C@H]23)OCO4)cc(OC)c1O [ETOPOSIDE]	1480	2420	2150	5620	3850	17400	13300
COc1cc([C@@H]2c3cc4c(cc3[C@H](O)[C@H]3COC(=O)[C@H]23)OCO4)cc(OC)c1OC [PODOFILOX]	1000	3880	1420	7630	2970	18900	5690
